Measurements published in ChEMBL document CHEMBL1136767, “Novel nonimidazole histamine H3 receptor antagonists: 1-(4-(phenoxymethyl)benzyl)piperidines and related compounds” (J Med Chem, 2003).

Assays:
[1] = target: Histamine H3 receptor (Mus musculus) (UniProt P58406); assay: In vivo effects in mice against H3 receptor on N6-methylhistamine levels in brain (following oral dosing of compound); type: functional, organism-based
Method in brief: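 Swiss mice fasted 24 h, dosed orally; decapitated 90 min later and cerebral cortex homogenized in ice-cold 0.4 M perchloric acid. Nτ-methylhistamine measured by radioimmunoassay.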

[2] = target: T1, Histamine H3 receptor (Homo sapiens, UniProt Q9Y5N1); assay: Displacement of [125I]iodoproxyfan from human histamine H3 receptor expressing CHO cells; type: cell-based
T1 sequence (Q9Y5N1 whole entry): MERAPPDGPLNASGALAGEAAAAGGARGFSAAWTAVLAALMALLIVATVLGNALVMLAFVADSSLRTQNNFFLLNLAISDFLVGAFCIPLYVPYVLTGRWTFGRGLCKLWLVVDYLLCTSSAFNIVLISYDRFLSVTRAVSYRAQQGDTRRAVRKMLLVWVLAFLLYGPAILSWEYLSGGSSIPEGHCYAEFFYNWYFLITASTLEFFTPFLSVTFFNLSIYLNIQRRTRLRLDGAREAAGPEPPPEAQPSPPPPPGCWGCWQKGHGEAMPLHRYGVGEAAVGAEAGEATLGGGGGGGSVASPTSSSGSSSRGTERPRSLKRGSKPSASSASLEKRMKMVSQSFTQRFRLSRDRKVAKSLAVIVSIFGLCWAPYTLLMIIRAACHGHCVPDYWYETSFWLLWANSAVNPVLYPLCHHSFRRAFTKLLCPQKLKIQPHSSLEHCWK

[3] = target: Histamine H3 receptor (Cavia porcellus, UniProt Q9JI35); assay: Potency at histamine H3 receptor subtype, was tested on guinea pig right ileum; type: tissue-based; details: read-out: pA2 (converted)
Sequence of Histamine H3 receptor (Cavia porcellus, UniProt Q9JI35) (Q9JI35 whole entry): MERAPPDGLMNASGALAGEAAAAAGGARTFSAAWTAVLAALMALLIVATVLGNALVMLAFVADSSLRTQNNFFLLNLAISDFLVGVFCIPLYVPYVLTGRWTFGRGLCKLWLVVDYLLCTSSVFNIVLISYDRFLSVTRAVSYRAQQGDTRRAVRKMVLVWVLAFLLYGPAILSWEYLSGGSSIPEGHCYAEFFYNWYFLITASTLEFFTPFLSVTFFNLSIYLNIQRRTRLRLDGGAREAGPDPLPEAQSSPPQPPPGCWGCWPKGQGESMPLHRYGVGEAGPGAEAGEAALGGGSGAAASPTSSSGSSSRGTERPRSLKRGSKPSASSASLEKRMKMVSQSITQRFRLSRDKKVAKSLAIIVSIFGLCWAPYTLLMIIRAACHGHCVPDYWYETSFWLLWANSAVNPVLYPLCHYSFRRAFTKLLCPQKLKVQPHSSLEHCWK

[4] = target: Histamine H2 receptor (Cavia porcellus, UniProt P47747); assay: Potency at histamine H2 receptor subtype, was tested on guinea pig right atrium; type: tissue-based, Cardiac atrium; details: read-out: pA2 (converted)
Sequence of Histamine H2 receptor (P47747 whole entry): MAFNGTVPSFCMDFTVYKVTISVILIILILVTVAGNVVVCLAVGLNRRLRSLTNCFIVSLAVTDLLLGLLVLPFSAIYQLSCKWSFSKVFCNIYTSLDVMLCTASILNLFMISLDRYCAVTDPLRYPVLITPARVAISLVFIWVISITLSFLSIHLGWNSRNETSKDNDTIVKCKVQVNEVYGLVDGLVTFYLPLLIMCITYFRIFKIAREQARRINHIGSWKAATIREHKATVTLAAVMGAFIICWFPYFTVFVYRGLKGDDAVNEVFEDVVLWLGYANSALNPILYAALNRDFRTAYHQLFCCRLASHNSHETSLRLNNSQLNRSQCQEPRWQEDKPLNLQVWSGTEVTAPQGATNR

[5] = target: Histamine H1 receptor (Cavia porcellus, UniProt P31389); assay: Potency at histamine H1 receptor subtype, was tested on guinea pig right ileum; type: tissue-based; details: read-out: pA2 (converted)
Sequence of Histamine H1 receptor (P31389 whole entry): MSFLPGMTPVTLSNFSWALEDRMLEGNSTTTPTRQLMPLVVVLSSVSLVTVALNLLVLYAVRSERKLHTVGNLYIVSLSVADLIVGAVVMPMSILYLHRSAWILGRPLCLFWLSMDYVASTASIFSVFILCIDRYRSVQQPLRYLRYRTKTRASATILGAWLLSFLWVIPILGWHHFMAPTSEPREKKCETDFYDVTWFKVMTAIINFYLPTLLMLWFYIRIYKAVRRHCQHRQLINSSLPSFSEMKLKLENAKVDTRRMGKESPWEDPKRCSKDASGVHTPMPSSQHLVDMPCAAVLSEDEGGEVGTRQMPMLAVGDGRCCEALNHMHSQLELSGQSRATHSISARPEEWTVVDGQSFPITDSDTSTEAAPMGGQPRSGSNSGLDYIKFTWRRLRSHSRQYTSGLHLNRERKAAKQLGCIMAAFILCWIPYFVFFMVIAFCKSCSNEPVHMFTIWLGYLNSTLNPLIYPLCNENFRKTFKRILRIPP

[6] = target: Histamine N-methyltransferase (Rattus norvegicus, UniProt Q01984); assay: Compound was tested against histamine N-methyl-transferase in rat brain [EC 2.1.1.8](relative weak affinity on rat enzyme); type: tissue-based
Sequence of Histamine N-methyltransferase (Q01984 whole entry): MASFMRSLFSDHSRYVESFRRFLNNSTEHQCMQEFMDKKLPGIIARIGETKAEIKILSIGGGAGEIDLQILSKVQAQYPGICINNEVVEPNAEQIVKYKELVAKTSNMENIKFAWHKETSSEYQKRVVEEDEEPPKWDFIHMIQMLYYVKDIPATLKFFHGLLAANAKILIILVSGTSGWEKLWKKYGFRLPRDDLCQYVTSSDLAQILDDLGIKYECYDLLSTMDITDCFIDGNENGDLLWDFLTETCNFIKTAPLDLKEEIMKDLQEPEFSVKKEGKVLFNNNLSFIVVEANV

[7] = target: T1, Histamine H3 receptor; assay: biochemical

Sequence of Histamine H3 receptor (Mus musculus) (P58406 whole entry): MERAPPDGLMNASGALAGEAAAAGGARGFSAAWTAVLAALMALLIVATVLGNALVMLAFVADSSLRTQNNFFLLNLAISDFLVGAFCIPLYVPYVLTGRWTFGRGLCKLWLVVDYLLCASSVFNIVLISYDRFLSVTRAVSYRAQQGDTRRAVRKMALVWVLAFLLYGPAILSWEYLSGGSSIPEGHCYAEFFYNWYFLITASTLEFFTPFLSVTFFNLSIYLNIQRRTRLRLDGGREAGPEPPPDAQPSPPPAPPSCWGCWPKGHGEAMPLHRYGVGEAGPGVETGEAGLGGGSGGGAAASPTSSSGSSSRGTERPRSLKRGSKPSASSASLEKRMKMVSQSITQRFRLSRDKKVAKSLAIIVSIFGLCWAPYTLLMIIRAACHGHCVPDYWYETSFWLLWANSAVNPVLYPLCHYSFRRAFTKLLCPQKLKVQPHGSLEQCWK

## CCN(CC)Cc1ccc(COc2ccc(C(C)=O)cc2)cc1
[1]
  ED50: 3.4 mg/kg
[2]
  Ki: 91 nM

## CCCc1ccc(OCc2ccc(CN3CCCCC3)cc2)cc1
[1]
  ED50: 4.3 mg/kg
[2]
  Ki: 257 nM

## CC(=O)c1ccc(OCc2ccc(CN3CCCCCC3)cc2)cc1
[1]
  ED50: 4.3 mg/kg
[2]
  Ki: 37 nM
[3]
  Kb: 30.9 nM

## c1cn(-c2ccc(OCc3ccc(CN4CCCCC4)cc3)cc2)cn1
[1]
  ED50: 4 mg/kg
[2]
  Ki: 27 nM
[3]
  Kb: 15.8 nM

## Brc1ccc(OCc2ccc(CN3CCCCC3)cc2)cc1
[1]
  ED50: > 10 mg/kg
[2]
  Ki: 114 nM

## CC(=O)c1ccc(OCc2ccc(CN3CCCCC3)cc2)cc1
[1]
  ED50: 3.9 mg/kg
[2]
  Ki: 84 nM
[3]
  Kb: 61.7 nM
[4]
  Kb: 10200 nM
[5]
  Kb: 4570 nM
[6]
  IC50: 10400 nM

## c1ccc(OCc2ccc(CN3CCCCC3)cc2)cc1
[1]
  ED50: 30 mg/kg
[2]
  Ki: 227 nM

## CCc1ccc(OCc2ccc(CN3CCCCC3)cc2)cc1
[1]
  ED50: 2.2 mg/kg
[2]
  Ki: 163 nM

## CC(=O)c1ccc(OCCCc2c[nH]cn2)cc1
[1]
  ED50: 0.24 mg/kg
[2]
  Ki: 87 nM

## c1cc(CN2CCCCC2)ccc1COc1ccc(C2CCCC2)cc1
[1]
  ED50: 3.1 mg/kg
[2]
  Ki: 201 nM

## FC(F)(F)c1ccc(OCc2ccc(CN3CCCCC3)cc2)cc1
[1]
  ED50: > 10 mg/kg
[2]
  Ki: 125 nM

## CC(C)c1ccc(OCc2ccc(CN3CCCCC3)cc2)cc1
[1]
  ED50: 3 mg/kg
[2]
  Ki: 253 nM

## c1ccc(Cc2ccc(OCc3ccc(CN4CCCCC4)cc3)cc2)cc1
[1]
  ED50: > 10 mg/kg
[2]
  Ki: 238 nM

## Cc1cccc(OCc2ccc(CN3CCCCC3)cc2)c1
[1]
  ED50: 20 mg/kg
[2]
  Ki: 334 nM

## c1ccc(NCc2ccc(OCc3ccc(CN4CCCCC4)cc3)cc2)cc1
[1]
  ED50: 10 mg/kg
[2]
  Ki: 90 nM

## c1cc(CN2CCCCC2)ccc1COc1ccc2c(c1)CCCC2
[1]
  ED50: 3.5 mg/kg
[2]
  Ki: 92 nM

## c1cc(CN2CCCCC2)ccc1COc1ccc(CN2CCCCC2)cc1
[1]
  ED50: 9.6 mg/kg
[2]
  Ki: 2.8 nM
[3]
  Kb: 38 nM

## c1cc(CN2CCCCC2)ccc1COc1ccc2c(c1)CCC2
[1]
  ED50: 1.9 mg/kg
[2]
  Ki: 87 nM

## c1ccc(CCc2ccc(OCc3ccc(CN4CCCCC4)cc3)cc2)cc1
[1]
  ED50: 30 mg/kg
[2]
  Ki: 890 nM

## c1ccc(COc2ccc(OCc3ccc(CN4CCCCC4)cc3)cc2)cc1
[1]
  ED50: > 30 mg/kg
[2]
  Ki: 550 nM

## Clc1ccc(OCc2ccc(CN3CCCCC3)cc2)cc1
[1]
  ED50: > 10 mg/kg
[2]
  Ki: 124 nM

## c1ccc(Oc2ccc(OCc3ccc(CN4CCCCC4)cc3)cc2)cc1
[1]
  ED50: > 10 mg/kg
[2]
  Ki: 530 nM

## O=C(c1ccc(OCc2ccc(CN3CCCCC3)cc2)cc1)C1CCCC1
[1]
  ED50: 2.8 mg/kg
[2]
  Ki: 157 nM
[3]
  Kb: 30.9 nM

## COc1ccc(OCc2ccc(CN3CCCCC3)cc2)cc1
[1]
  ED50: 20 mg/kg
[2]
  Ki: 119 nM

## Cc1ccc(OCc2ccc(CN3CCCCC3)cc2)cc1
[1]
  ED50: 1.8 mg/kg

## CC(=O)c1ccc(OCc2ccc(CN3CCCC3)cc2)cc1
[1]
  ED50: 1.9 mg/kg
[2]
  Ki: 26 nM
[3]
  Kb: 18.2 nM
[4]
  Kb: 7760 nM
[5]
  Kb: 9330 nM

## Clc1ccc(OCc2ccc(CN3CCCCC3)cc2)cc1Cl
[1]
  ED50: > 10 mg/kg
[2]
  Ki: 167 nM

## C(=C\c1ccc(OCc2ccc(CN3CCCCC3)cc2)cc1)/c1ccccc1
[1]
  ED50: > 10 mg/kg
[2]
  Ki: 761 nM

## Cc1ccc(OCc2ccc(CN3CCCCC3)cc2)cc1C
[1]
  ED50: 4.8 mg/kg
[2]
  Ki: 149 nM

## C/C(=N\O)c1ccc(OCc2ccc(CN3CCCCC3)cc2)cc1
[1]
  ED50: 5 mg/kg
[2]
  Ki: 55 nM
[3]
  Kb: 85.1 nM
[4]
  Kb: 14100 nM
[5]
  Kb: 7940 nM

## CCCOc1ccc(OCc2ccc(CN3CCCCC3)cc2)cc1
[1]
  ED50: 10 mg/kg
[2]
  Ki: 88 nM

## O=C(c1ccc(OCc2ccc(CN3CCCCC3)cc2)cc1)C1CC1
[1]
  ED50: 5.9 mg/kg
[2]
  Ki: 66 nM

## CCCCc1ccc(OCc2ccc(CN3CCCCC3)cc2)cc1
[1]
  ED50: 2.8 mg/kg
[2]
  Ki: 169 nM

## O=[N+]([O-])c1ccc(OCCCCCN2CCCC2)cc1
[1]
  ED50: 1.1 mg/kg
[7]
  Ki: 39 nM

## CO/N=C(\C)c1ccc(OCc2ccc(CN3CCCCC3)cc2)cc1
[1]
  ED50: 6.4 mg/kg
[2]
  Ki: 129 nM
[3]
  Kb: 288 nM
[4]
  Kb: 3980 nM
[5]
  Kb: 3470 nM

## Fc1cc(OCc2ccc(CN3CCCCC3)cc2)ccc1Cl
[1]
  ED50: > 10 mg/kg
[2]
  Ki: 95 nM

## CCCCCc1ccc(OCc2ccc(CN3CCCCC3)cc2)cc1
[1]
  ED50: 3 mg/kg

## Cc1cc(OCc2ccc(CN3CCCCC3)cc2)ccc1Cl
[1]
  ED50: > 10 mg/kg
[2]
  Ki: 42 nM

## Ic1ccc(OCc2ccc(CN3CCCCC3)cc2)cc1
[1]
  ED50: > 10 mg/kg
[2]
  Ki: 107 nM

## Fc1ccc(OCc2ccc(CN3CCCCC3)cc2)cc1
[1]
  ED50: 15 mg/kg
[2]
  Ki: 123 nM
